Consider twelve compounds from ChEMBL document CHEMBL1833870, “Deconstruction of the α4β2 nicotinic acetylcholine receptor positive allosteric modulator desformylflustrabromine” (J Med Chem, 2011).

The target of experiment [1] is Neuronal acetylcholine receptor subunit alpha-7 (Homo sapiens, UniProt P36544). Nature of the experiment: Antagonist activity at human alpha7 nAChR expressed in xenopus oocyte assessed as inhibition of acetylcholine-induced current by two-electrode voltage clamp assay. It is filed as functional. In short, it runs like this: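 Xenopus stage IV oocytes were injected with human α7 cRNA (50 nL, 0.2 ng/nL) and kept 24–72 h at 19 °C. Recording was by two-electrode voltage clamp with ND-96 perfusion (pH 7.4) at 20 mL/min. Compound dissolved in ND-96 was co-applied with ACh, and inhibition of the ACh response was read. Concentration–response data were fit by non-linear regression.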

The target of experiment [2] is T1, Neuronal acetylcholine receptor; alpha4/beta2 (Homo sapiens, UniProt P17787+P43681). Nature of the experiment: Agonist activity at human alpha4beta2 nACHR expressed in xenopus oocyte assessed as potentiation of acetylcholine-induced current by two electrode voltage clamp assay. The class given is functional. In a few lines: (§1)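 Human α4 and β2 cRNA injected into stage IV Xenopus oocytes (50 nL total at 0.2 ng/nL, subunit ratio as appropriate), then incubated 24–72 h at 19 °C. Two-electrode voltage clamp in a vertical flow chamber perfused with ND-96 (pH 7.4) at 20 mL/min. Compound in ND-96 was co-applied with ACh, and the enhancement of current was measured. Concentration–response curves were fit by non-linear regression.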

The target of experiment [3] is T1, Neuronal acetylcholine receptor; alpha4/beta2. Put plainly: Agonist activity at human alpha4beta2 nACHR expressed in xenopus oocyte assessed as potentiation of acetylcholine-induced current by two electrode voltage clamp assay relative to acetylcholine. The class given is functional. In a few lines: as §1
The species named for the next experiment is Homo sapiens. Put plainly: Selectivity ratio of IC50 for human alpha7 nAChR to IC50 for human alpha4beta2 nAChR.

Structures can show the parent of a compound that is named as a salt. Active and inactive are the calls of the source. No cut-off for these calls is given here.

Sequence of Neuronal acetylcholine receptor subunit alpha-7 (P36544 whole entry, the tested form may be a part): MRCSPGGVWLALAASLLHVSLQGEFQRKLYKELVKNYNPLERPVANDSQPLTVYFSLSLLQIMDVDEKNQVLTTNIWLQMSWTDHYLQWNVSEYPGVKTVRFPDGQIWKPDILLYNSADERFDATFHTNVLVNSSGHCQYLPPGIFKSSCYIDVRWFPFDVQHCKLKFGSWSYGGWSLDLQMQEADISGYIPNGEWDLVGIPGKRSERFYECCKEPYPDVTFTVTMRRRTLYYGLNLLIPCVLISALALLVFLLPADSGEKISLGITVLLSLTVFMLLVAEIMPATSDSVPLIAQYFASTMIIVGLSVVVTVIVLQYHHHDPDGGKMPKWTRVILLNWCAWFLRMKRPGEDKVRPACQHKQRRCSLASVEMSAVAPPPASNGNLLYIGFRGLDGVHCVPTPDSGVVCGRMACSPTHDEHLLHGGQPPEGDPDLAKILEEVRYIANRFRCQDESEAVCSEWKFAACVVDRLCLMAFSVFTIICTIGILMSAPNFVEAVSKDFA
T1 sequence (P17787 whole entry, the tested form may be a part): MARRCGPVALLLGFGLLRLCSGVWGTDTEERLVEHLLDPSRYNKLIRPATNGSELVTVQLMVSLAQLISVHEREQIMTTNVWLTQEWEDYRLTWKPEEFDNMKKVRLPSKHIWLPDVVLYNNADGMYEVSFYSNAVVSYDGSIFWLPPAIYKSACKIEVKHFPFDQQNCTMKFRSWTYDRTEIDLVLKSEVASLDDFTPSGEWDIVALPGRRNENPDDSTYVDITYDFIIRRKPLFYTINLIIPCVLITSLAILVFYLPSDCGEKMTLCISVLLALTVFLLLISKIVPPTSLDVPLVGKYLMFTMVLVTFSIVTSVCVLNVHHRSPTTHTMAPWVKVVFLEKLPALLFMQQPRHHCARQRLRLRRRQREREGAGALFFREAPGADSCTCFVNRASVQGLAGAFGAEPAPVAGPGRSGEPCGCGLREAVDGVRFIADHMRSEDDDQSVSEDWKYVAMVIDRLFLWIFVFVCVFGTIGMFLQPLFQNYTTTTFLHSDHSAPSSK
T1 sequence (P43681 whole entry, the tested form may be a part): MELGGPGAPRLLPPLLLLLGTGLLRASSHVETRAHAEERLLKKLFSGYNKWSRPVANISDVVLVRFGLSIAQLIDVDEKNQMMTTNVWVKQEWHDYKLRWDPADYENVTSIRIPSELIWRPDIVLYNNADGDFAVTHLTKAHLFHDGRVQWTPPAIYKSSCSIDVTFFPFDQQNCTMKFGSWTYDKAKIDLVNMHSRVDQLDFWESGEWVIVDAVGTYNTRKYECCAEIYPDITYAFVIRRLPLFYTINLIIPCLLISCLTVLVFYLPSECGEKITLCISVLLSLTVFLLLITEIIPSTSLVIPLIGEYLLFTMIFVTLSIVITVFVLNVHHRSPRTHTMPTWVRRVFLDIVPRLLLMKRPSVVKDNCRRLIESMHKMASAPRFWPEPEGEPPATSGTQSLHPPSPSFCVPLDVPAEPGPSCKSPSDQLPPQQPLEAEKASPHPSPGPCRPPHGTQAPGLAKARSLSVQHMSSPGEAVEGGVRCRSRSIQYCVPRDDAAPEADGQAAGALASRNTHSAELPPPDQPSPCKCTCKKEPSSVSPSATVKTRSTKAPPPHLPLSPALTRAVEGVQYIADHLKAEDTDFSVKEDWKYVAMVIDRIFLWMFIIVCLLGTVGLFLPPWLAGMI

`CCC(C)c1[nH]c2ccccc2c1CCNC` (racemic): in experiment [1], the EC50 was 9.77 µM. Besides, the pEC50 entry in experiment [2] is “inactive”.

As to `C=CC(C)(C)c1[nH]c2cc(Br)ccc2c1CCN`, the results for the EC50 in experiment [1] and in experiment [2] (read-out: pEC50 (converted)) were 5.75 µM and 0.513 µM, respectively.

`C=CCc1[nH]c2cc(Br)ccc2c1CCNC`: the EC50 in experiment [1] is 29.5 µM. The pEC50 result in experiment [2] was “inactive”.

`CNCCc1c[nH]c2cc(Br)ccc12`: the EC50 in experiment [1] is 11 µM. Besides, in experiment [2], the pEC50 result was “inactive”.

Regarding `CCCc1[nH]c2cc(Br)ccc2c1CCNC`, the EC50 in experiment [1] was 20.9 µM. Also, the pEC50 result in experiment [2] was “inactive”.

Regarding `CNCCc1c(C(C)C)[nH]c2ccccc12`, the pEC50 result in experiment [2] is “inactive”.

For `C=CC(C)(C)c1[nH]c2cc(Br)ccc2c1CCNC` [DESFORMYLFLUSTRABROMINE HYDROCHLORIDE], the results for the EC50 in experiment [1], in experiment [2] (read-out: EC50) and in experiment [2] (read-out: pEC50 (converted)) were 1.86 µM, 0.32 µM and 0.331 µM, respectively.

Turning to `CCC(C)(C)c1[nH]c2cc(Br)ccc2c1CCNC`, the Emax in experiment [3] turned out to be 290%. The EC50 in experiment [1] was 25.7 µM; in experiment [2] (read-out: EC50) it was 0.1 µM; in experiment [2] (read-out: pEC50 (converted)), 0.138 µM. The Ratio IC50 in the experiment listed under Homo sapiens came to 190.

On to `CCCc1[nH]c2ccccc2c1CCNC`, for which the EC50 in experiment [1] was 44.7 µM. Also, the pEC50 result in experiment [2] is “inactive”.

As for `CNCCc1c(C(C)(C)C)[nH]c2ccccc12`, the EC50 in experiment [1] is 4.79 µM; in experiment [2] (read-out: pEC50 (converted)), 3.98 µM.

`C=CC(C)(C)c1[nH]c2ccccc2c1CCNC`: the Emax in experiment [3] stood at 250%. The EC50 in experiment [1] was 7.76 µM; in experiment [2] (read-out: EC50), 6.77 µM; in experiment [2] (read-out: pEC50 (converted)), 7.24 µM.

With `CCC(C)(C)c1[nH]c2ccccc2c1CCNC`, the Emax in experiment [3] worked out at 260%. The EC50 was 20.4 µM in experiment [1], 1.22 µM in experiment [2] (read-out: EC50) and 3.02 µM in experiment [2] (read-out: pEC50 (converted)).
